Assay results published in ChEMBL document CHEMBL4765349, “Design, synthesis and biological evaluation of novel N-sulfonylamidine-based derivatives as c-Met inhibitors via Cu-catalyzed three-component reaction” (Eur J Med Chem, 2020).
Calls of active or inactive are those of the source. The calls are words filed in the database; no cut-off is given here.

Experiments:
[1] = Toxicity in Balb/c mouse assessed as survival rate at 400 mg/kg, ip measured after 15 days; type: organism-based; settings: in vivo, time 15 day
Outline: (§1)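 Acute toxicity: 8-week-old male BALB/c mice, randomized in groups of n = 10, given a single intraperitoneal injection on day zero (vehicle only, 100, 200, 300 or 400 mg/kg). A further untreated group served as normal control. Survival on day 15 was reported as a percentage.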

A549 [2] = experiment: Induction of apoptosis in human A549 cells assessed as late apoptosis at 1 uM measured after 12 hrs by Annexin V-FITC/ Propidium iodide stain based flow cytometry assay relative to control; type: functional
Outline: (§2)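 Cells double-stained with FITC-annexin V and propidium iodide, then flow cytometry gave the percentages of early and late apoptotic cells.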

[3] = Toxicity in Balb/c mouse assessed as survival rate at 300 mg/kg, ip measured after 15 days; type: organism-based; settings: in vivo, time 15 day; outline: as §1
[4] = Toxicity in Balb/c mouse assessed as survival rate at 200 mg/kg, ip measured after 15 days; type: organism-based; settings: in vivo, time 15 day; outline: as §1
A549 [5] = experiment: Induction of cell cycle arrest in human A549 cells assessed as increased accumulation of cells at G2/M phase measured after 24 hrs by Propidium iodide stain based Flow cytometry assay; type: functional; settings: dose 0.25-1 µM
Outline: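 A549 cells exposed to vehicle or 0.25, 0.5 or 1.0 µM compound. DNA content measured by propidium iodide staining with RNase and flow cytometry, and the G2/M fraction was scored.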

[6] = Half life in Balb/c mouse at 2 mg/kg, iv measured after 24 hrs by LC/MS/MS analysis; type: ADME, organism-based; settings: in vivo
Outline: (§3)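 BALB/c mice dosed once orally at 8 mg/kg or intravenously at 2 mg/kg. Plasma concentration followed over time, and Cmax, Tmax, AUC0-∞, elimination half-life, clearance and oral bioavailability were derived from it.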

MDA-MB-231 = experiment: Cytotoxicity against human MDA-MB-231 cells assessed as inhibition of cell proliferation measured after 72 hrs by MTT assay; type: functional, cell-based; settings: MDA-MB-231, 72 h
[7] = AUC (0 to infinity) in Balb/c mouse at 2 mg/kg, iv measured after 24 hrs by LC/MS/MS analysis; type: ADME, organism-based; set-up: route intravenous, time 24 hrs, dose 2 mg/kg; settings: in vivo; outline: as §3
[8] = Tmax in Balb/c mouse at 8 mg/kg, po measured after 24 hrs by LC/MS/MS analysis; type: ADME, organism-based; settings: in vivo; outline: as §3
[9] = target: Epidermal growth factor receptor (Homo sapiens, UniProt P00533); experiment: Inhibition of EGFR (unknown origin) using poly (Glu, Tyr)4:1 as substrate in presence of ATP measured after 30 mins by HTRF assay
Outline: (§4)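 Kinase inhibition measured by homogeneous time-resolved fluorescence (HTRF) across a panel of Ron, ALK and other tyrosine kinases, with IC50 as the read-out.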

[10] = Selectivity index, ratio of IC50 for human FHC cells assessed as inhibition of cell proliferation to IC50 of HT-29 cells assessed as inhibition of cell proliferation; type: toxicity; settings: FHC cells versus HT-29 cells, read-out: Selectivity Index
[11] = target: Hepatocyte growth factor receptor (Homo sapiens, UniProt P08581); experiment: Inhibition of human c-MET phosphorylation in human A549 cells measured after 1 hr by western blot analysis; settings: dose 2-8 µmol/L
Hepatocyte growth factor receptor, sequence (P08581 whole entry): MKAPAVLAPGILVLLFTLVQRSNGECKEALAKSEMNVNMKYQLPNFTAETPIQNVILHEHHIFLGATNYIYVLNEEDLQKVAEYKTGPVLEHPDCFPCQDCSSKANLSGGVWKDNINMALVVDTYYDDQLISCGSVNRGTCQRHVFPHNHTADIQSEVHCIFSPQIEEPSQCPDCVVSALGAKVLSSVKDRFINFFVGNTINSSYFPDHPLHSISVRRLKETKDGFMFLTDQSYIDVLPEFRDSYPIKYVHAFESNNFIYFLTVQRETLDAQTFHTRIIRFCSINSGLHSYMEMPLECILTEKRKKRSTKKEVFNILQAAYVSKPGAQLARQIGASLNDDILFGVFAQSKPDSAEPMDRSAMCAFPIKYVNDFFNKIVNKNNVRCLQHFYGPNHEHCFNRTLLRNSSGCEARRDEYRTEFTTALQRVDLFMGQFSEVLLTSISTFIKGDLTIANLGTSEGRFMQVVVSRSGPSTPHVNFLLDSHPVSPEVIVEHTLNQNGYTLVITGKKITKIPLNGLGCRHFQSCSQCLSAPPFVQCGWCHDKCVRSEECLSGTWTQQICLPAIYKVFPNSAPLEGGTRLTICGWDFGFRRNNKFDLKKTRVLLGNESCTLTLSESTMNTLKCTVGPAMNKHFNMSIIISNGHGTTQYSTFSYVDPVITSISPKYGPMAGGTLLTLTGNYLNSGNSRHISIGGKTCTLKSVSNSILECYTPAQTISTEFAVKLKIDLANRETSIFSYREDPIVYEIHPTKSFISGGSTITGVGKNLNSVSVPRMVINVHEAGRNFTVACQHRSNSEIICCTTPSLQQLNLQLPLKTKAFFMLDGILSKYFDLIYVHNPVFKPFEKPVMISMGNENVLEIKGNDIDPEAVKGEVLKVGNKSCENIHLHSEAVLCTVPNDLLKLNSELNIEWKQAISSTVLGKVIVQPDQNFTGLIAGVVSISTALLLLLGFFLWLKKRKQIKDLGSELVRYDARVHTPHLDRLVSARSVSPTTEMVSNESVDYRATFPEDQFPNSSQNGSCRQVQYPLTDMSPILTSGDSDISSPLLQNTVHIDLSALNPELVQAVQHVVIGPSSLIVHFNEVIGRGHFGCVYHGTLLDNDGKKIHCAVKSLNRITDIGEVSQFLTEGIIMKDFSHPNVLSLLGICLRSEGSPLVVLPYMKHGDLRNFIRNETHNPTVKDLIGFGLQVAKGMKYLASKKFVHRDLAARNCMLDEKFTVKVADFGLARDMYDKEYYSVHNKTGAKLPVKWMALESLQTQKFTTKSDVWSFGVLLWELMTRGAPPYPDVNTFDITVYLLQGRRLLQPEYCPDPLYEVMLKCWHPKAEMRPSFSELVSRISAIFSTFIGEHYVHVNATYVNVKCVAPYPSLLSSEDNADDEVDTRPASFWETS

MKN-45 = experiment: Cytotoxicity against human MKN-45 cells assessed as inhibition of cell proliferation measured after 72 hrs by MTT assay; type: functional, cell-based; settings: MKN-45, 72 h
[12] = target: Vascular endothelial growth factor receptor 2 (Homo sapiens, UniProt P35968); experiment: Inhibition of VEGFR 2 (unknown origin) using poly (Glu, Tyr)4:1 as substrate in presence of ATP measured after 30 mins by HTRF assay
Vascular endothelial growth factor receptor 2, sequence (P35968 whole entry): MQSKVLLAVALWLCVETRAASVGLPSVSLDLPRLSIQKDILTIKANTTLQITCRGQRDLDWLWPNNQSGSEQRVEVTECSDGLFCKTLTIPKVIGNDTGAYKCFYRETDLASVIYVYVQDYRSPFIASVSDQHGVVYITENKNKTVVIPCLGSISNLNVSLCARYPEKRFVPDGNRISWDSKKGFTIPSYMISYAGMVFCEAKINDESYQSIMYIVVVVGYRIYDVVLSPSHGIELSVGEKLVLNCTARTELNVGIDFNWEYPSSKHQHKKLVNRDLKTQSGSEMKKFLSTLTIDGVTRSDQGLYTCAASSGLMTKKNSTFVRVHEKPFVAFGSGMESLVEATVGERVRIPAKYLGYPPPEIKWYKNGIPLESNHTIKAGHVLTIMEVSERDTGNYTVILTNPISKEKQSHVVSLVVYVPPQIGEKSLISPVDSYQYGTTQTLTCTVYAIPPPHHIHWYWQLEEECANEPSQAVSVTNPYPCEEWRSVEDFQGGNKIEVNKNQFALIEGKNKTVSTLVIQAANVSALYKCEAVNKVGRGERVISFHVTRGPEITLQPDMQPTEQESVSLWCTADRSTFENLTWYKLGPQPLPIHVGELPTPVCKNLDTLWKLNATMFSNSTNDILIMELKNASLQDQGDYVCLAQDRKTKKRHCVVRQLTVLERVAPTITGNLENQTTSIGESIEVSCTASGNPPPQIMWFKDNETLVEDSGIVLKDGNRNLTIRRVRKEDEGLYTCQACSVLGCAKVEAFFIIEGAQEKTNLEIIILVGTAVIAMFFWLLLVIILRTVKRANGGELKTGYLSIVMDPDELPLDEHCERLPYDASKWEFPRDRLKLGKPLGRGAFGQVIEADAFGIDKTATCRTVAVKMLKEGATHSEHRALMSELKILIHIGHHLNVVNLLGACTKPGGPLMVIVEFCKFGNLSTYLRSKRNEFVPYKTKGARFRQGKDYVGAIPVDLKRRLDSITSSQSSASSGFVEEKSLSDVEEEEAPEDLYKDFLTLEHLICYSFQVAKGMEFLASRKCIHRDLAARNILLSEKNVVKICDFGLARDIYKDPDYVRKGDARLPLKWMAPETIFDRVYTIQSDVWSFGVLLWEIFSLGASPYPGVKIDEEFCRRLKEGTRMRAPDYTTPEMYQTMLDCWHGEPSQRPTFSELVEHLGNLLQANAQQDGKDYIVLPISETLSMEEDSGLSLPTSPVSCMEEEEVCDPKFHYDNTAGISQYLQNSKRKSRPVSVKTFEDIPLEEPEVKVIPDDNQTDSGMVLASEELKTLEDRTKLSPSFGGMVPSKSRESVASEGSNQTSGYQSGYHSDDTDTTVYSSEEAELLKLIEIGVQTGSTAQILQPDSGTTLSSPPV

[13] = Cmax in Balb/c mouse at 2 mg/kg, iv measured after 24 hrs by LC/MS/MS analysis; type: ADME, organism-based; set-up: route intravenous, dose 2 mg/kg, time 24 hrs; settings: in vivo; outline: as §3
[14] = Oral bioavailability in Balb/c mouse at 8 mg/kg measured after 24 hrs by LC/MS/MS analysis; type: ADME, organism-based; settings: in vivo; outline: as §3
A549 [15] = experiment: Induction of apoptosis in human A549 cells assessed as early apoptosis at 1 uM measured after 12 hrs by Annexin V-FITC/ Propidium iodide stain based flow cytometry assay relative to control; type: functional; outline: as §2
[16] = target: T1, Receptor-type tyrosine-protein kinase FLT3 (Homo sapiens, UniProt P36888); experiment: Inhibition of FLT-3 (unknown origin) using poly (Glu, Tyr)4:1 as substrate in presence of ATP measured after 30 mins by HTRF assay
T1 sequence (P36888 whole entry): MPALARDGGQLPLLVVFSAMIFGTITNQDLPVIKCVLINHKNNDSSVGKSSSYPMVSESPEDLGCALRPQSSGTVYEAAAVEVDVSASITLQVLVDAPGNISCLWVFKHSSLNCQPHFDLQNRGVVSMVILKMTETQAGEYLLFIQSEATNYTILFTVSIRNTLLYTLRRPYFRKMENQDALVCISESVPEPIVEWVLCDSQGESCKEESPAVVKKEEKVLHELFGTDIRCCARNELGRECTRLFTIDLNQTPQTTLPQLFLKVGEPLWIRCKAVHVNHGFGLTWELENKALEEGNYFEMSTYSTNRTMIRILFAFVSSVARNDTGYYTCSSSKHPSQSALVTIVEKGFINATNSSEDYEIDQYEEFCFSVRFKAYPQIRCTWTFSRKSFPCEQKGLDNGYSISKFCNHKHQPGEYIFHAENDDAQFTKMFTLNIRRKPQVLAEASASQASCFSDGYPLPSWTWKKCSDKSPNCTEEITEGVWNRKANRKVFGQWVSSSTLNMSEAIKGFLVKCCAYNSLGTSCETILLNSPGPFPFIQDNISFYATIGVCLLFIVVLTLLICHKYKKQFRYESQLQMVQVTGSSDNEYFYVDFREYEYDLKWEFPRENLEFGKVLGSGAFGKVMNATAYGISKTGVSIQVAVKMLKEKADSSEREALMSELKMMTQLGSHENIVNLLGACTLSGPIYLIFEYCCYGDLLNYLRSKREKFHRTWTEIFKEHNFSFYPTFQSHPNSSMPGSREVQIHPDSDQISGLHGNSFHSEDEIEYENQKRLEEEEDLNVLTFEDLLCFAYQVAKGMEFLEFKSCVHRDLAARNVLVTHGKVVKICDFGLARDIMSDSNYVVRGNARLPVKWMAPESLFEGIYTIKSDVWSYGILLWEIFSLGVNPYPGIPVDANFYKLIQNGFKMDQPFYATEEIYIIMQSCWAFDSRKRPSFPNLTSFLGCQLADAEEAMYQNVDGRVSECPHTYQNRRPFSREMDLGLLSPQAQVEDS

[17] = target: ALK tyrosine kinase receptor (Homo sapiens, UniProt Q9UM73); experiment: Inhibition of ALK (unknown origin) using poly (Glu, Tyr)4:1 as substrate in presence of ATP measured after 30 mins by HTRF assay; outline: as §4
ALK tyrosine kinase receptor, sequence (Q9UM73 whole entry): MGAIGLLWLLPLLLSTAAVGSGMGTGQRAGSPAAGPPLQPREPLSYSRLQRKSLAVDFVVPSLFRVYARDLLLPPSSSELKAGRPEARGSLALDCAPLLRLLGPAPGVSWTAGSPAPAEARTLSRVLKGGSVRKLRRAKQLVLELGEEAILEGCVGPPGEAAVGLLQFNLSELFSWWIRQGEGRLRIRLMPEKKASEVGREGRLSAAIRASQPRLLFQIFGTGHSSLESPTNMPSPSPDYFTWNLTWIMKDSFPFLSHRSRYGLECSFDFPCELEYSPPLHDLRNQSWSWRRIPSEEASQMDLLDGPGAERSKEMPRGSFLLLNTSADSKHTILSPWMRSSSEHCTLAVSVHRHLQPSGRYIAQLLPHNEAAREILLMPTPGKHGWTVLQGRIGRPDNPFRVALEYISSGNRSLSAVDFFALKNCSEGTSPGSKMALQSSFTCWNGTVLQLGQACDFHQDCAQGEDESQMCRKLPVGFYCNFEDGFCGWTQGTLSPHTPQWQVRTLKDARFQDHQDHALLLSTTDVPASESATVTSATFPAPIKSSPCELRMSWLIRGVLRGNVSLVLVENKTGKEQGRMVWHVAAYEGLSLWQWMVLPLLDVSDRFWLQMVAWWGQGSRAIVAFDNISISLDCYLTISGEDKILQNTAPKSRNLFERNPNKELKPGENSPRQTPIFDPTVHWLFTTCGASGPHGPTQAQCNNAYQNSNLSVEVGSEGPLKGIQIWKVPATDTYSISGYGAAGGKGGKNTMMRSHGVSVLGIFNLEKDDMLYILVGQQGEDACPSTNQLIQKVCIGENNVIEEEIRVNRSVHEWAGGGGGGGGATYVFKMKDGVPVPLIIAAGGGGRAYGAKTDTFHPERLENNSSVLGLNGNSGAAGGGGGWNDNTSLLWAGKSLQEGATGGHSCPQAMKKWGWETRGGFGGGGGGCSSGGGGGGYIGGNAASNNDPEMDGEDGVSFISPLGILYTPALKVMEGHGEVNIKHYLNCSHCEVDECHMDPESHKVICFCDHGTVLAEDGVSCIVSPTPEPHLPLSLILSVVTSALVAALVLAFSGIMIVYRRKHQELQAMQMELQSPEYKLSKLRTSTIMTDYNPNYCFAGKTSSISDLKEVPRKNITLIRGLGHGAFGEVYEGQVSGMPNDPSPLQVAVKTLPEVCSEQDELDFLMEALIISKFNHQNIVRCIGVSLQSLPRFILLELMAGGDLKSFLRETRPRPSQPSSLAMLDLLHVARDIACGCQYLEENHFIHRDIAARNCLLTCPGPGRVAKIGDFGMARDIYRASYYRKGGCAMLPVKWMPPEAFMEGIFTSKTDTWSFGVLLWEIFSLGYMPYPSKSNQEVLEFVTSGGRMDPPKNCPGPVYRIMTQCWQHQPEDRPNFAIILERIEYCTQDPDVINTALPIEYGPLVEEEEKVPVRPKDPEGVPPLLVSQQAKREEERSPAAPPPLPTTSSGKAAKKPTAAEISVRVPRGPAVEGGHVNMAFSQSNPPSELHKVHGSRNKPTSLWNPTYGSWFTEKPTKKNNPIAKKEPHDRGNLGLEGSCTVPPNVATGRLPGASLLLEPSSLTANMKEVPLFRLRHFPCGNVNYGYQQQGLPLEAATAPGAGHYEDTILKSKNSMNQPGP

[18] = Toxicity in Balb/c mouse assessed as allergic reaction at 100 to 200 mg/kg, ip measured after 15 days; type: organism-based; settings: in vivo, 360 h, dose 100-200 mg/kg, time 15 day
Outline: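 Acute toxicity in 8-week-old male BALB/c mice, randomized into groups of n = 10. Single intraperitoneal dose on day 0 of vehicle or 100, 200, 300 or 400 mg/kg, plus an untreated control group. Mice watched for 15 days for deaths, abnormalities, anaphylactic or allergic reactions and body weight loss.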

COCC/C(=N\S(=O)(=O)Cc1ccc(Cl)cc1)Nc1ccc(Oc2ccnc3cc(OCCCN4CCOCC4)c(OC)cc23)c(F)c1
survival at 360 h [1]: 50% | Activity (A549 [2]): 30.99% | survival at 360 h [3]: 70% | survival at 360 h [4]: 100% | Activity (A549 [5]): Dose-dependent effect | half-life [6]: 1.8 h | IC50 (MDA-MB-231): 720 nM | AUC [7]: 2.3 µg/h/mL | Tmax [8]: 2.5 h | IC50 [9]: > 10000 nM | selectivity ratio [10]: 19.1 | inhibition [11]: Active | IC50 (MKN-45): 480 nM | IC50 [12]: 673 nM | Cmax [13]: 676 ng/mL | bioavailability [14]: 74% | Activity (A549 [15]): 15.69% | IC50 [16]: 7.28 nM | IC50 [17]: > 10000 nM | Activity [18]: Non-Toxic
